Hck-Nef inh: inhibitors of Nef-activated human Hck kinase, primary screen, biochemical, Z-Lyte FRET, 384-well, Hck-YEEI. AID 463187, 2010. inhibition, % at 20 µM. 0.68% of 220,000 active. Recombinant Hck-YEEI plus Nef, Z-Lyte FRET kinase assay. Tyrosine-protein kinase HCK (Homo sapiens), P08631;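 active = Hck-Nef kinase inhibition above about 50%, limit read from the data; inactive = inhibition below that limit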;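 note: 0% = DMSO with Hck plus Nef and 100% = Hck alone without Nef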
RanGTP-Impb inh: inhibitors of RanGTP-importin-beta interaction, primary screen, biochemical, FRET, CFP-Ran, YFP-importin-beta, homogeneous | AID 2216, 2009 | cell-free CFP-Ran/YFP-importin-beta FRET ratio | inhibition, % (concentration not given with the values) | Ran GTPase (GTP-bound) - importin-beta complex | 1.1% of 300,000 active;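 active = more than half of the replicate wells show a fall in the fluorescence ratio signal beyond about 16%, limit read from the data, passing the limit was not always enough; inconclusive = exactly half of the replicate wells pass the set limit; inactive = fewer than half of replicates pass the limit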;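 note: 0% = DMSO wells and 100% = Ran loaded with GDP instead of GTP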
Runt-SMMHC FRET: inhibitors of RUNX1 Runt–CBFb-SMMHC binding, primary screen, biochemical, FRET, Cerulean-Runt, Venus-CBFb-SMMHC, uHTS; Runt-related transcription factor 1 (Homo sapiens) + Core-binding factor subunit beta …; Cerulean-Runt/Venus-CBFb-SMMHC FRET ratio 530/480, 1 h; 0.74% of 220,000 active; inhibition, % at 20 µM;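 active = mean inhibition across duplicate retests at 20 µM reaching about 50%, limit read from the data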;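 note: 0% = DMSO wells and 100% = wells with excess untagged CBFb-SMMHC; inhibitors lower the FRET ratio by blocking Runt binding to CBFb-SMMHC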
Target sequence (Q01196 whole entry, looked up): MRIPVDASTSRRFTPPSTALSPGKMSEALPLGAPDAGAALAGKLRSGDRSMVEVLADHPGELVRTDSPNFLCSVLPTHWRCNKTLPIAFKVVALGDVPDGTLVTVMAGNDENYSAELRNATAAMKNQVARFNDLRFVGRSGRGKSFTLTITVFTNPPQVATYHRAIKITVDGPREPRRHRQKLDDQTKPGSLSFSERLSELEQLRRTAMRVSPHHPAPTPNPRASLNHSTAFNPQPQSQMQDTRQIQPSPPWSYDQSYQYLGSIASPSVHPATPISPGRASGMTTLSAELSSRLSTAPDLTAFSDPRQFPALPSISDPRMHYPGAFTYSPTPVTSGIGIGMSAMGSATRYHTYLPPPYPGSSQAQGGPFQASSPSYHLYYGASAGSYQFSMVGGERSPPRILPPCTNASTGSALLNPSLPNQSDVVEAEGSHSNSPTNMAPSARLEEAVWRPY
Target sequence (Q13951 whole entry, looked up): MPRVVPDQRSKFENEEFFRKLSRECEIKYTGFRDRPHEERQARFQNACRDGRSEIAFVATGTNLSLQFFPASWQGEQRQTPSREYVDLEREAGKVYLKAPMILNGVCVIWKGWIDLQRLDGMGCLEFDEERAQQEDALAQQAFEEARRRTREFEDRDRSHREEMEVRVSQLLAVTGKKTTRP
Runt-CBFb FRET: inhibitors of RUNX1 Runt–CBFb binding, primary screen, biochemical, FRET, Cerulean-Runt, Venus-CBFb, uHTS. Cerulean-Runt/Venus-CBFb FRET ratio 530/480, 1 h. inhibition, % at 20 µM. 0.46% of 220,000 active;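 active = inhibition over about 50% at 20 µM in the single-dose screen, limit read from the data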;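 note: 0% = DMSO wells and 100% = excess unlabeled CBFb competitor control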
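Measured by: fluorescence energy transfer, 422 nm excitation, 530/480 nm emission; test system: Cerulean-tagged RUNX1 Runt domain (FRET donor) fusion protein; buffer or medium: Tris pH 7.5 buffer with BSA; compound: one dose, 20 µM compound, 1% DMSO; times: two 1 h room-temperature incubations shielded from light; benchmarks: unlabeled CBFb 5 µM, positive control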
CaV13 ICDI inh: Disruptors of the CACNA1D IQ motif to Ca2+-dependent inactivation inhibitor domain association, primary screening, Förster resonance energy transfer in intact living …. AID 743397. inhibition, % at 12.3 µM. HEK cells, CFP/YFP FRET ICDI-IQ, plate reader, 10 min; percent FRET-ratio fall versus neutral wells. 0.098% of 340,000 active;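 active = mean replicate inhibition of at least 30% and at least 1% of replicates passing that level; inconclusive = only one of the two criteria is met; inactive = neither criterion is met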;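 note: 0% = median of the neutral control wells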
Hck-Nef confirm: retest of Hck:Nef kinase inhibitor hits, confirmation, biochemical, Z-Lyte FRET, 384-well, p-Tyr peptide counterscreen | shares compounds with Hck-Nef inh | calls only at 10 µM | Recombinant Hck-YEEI:Nef, Z-Lyte FRET kinase assay | 28% of 1,300 active;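 active = average inhibition of at least 50%, with Z-scores no higher than 3 in both the phospho-tyrosine peptide and fluorescence counterscreens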
Numbers without * were called inactive; i = inactive; ? = inconclusive; . = not tested or not shown; + = active, no number. Only some compounds are listed: those with a hit (about 1.5% of all), similar ones and a draw of the others.

SMILES	Hck-Nef inh	RanGTP-Impb inh	Runt-SMMHC FRET	Runt-CBFb FRET	CaV13 ICDI inh	Hck-Nef confirm
CCOC(=O)c1c(NC(=O)c2ccc(S(=O)(=O)N3CCOCC3)cc2)sc2c1CCN(C(C)C)C2	.	7	.	.	-2	.
Cn1c(COc2ccc(Br)cc2)nnc1SC1CCc2ccccc2C1=O (stereo unspecified)	51*	-1	-4	1	-5	i
COCCNC(=S)N(c1ccccc1)C(C)C	-1	-2	-4	0	-1	.
C/C(=C/CCC(C)[C@H]1CC[C@@]2(C)C3=C(CC[C@]12C)[C@@]1(C)CCC(=O)C(C)(C)[C@@H]1CC3)C(=O)O (stereo partly specified)	100*	1	-28	-33	-11	+
CCOC(=O)C(=O)Nc1cccc(C(=O)OCC)c1	1	-1	1	0	-6	.
O=C(Nc1ccc2oc(=O)ccc2c1)c1ccc(-c2cccc([N+](=O)[O-])c2)o1	66*	?	-4	1	-17	i
N#C/C(=C\c1ccccc1OCc1ccc(C(=O)O)cc1)C(=O)Nc1ccc(O)cc1	69*	-3	-2	0	1	i
O=C1NN(c2ccccc2)C(=O)/C1=C\c1ccc(-c2cc([N+](=O)[O-])ccc2O)o1	76*	-3	-15	-8	-4	+
N#CCC(=O)N/N=C/c1coc2ccccc2c1=O	81*	2	6	-3	-5	+
CSc1nc(Cl)c(Br)c(Nc2c[nH]c(=O)[nH]c2=O)n1	.	.	.	.	-10	.
Cc1ccc(-n2c(C)c([N+](=O)[O-])c3ccc(O)cc32)cc1	2	4	6	2	-2	.
CCOC(=O)Cn1c(=O)oc2cc(S(=O)(=O)Nc3cc(OCC)ccc3OCC)ccc21	1	.	-2	-2	-4	.
Cc1ccc(NC(=O)NC(=O)CN2CCC(C(N)=O)CC2)c(C)c1	.	.	.	.	-3	.
CNC(=O)c1cc(C(=O)c2ccccc2Br)c[nH]1	.	4	.	.	-4	.
Cc1cccn2c(=O)c3cc(C(=O)NC4CCCCC4)n(C)c3nc12	.	0	.	.	-7	.
O=C(Nc1ccc2oc(=O)ccc2c1)c1ccc(-c2cccc(Cl)c2)o1	65*	4	-1	-3	-15	i
Oc1[nH]c2ccccc2c1C=Nc1ccc2c(c1)OCO2	52*	-3	7	10	-6	i
CN1CCN(CCCn2cnc3c(=O)oc4ccccc4c32)CC1	-1	-2	0	-2	.	.
CC(=O)c1c(C)[nH]c(C(=O)CSc2nnc(-c3ccccc3)n2Cc2ccc3c(c2)OCO3)c1C	64*	3	0	-3	.	i
O=C(Oc1ccc(-c2cnc3ccccc3n2)cc1)c1cc([N+](=O)[O-])ccc1Cl	53*	3	-6	1	0	+
CCOC(=O)C1=C(C)C(c2ccccc2O)NC(=O)N1 (stereo unspecified)	57*	-1	1	1	-6	i
CC1CCN(Cc2ccc(NC(=O)C3CCN(c4nnc(-n5cccc5)s4)CC3)cc2)CC1	-1	-1	2	2	-2	.
Cc1nn(C)c(C)c1NC(=O)CSc1nc(C2CC2)nc2c1cnn2-c1ccccc1	24	-4	-1	-2	-4	.
Oc1cc2c(cc1C(c1ccc(Br)cc1)N1CCCC1)OCO2 (stereo unspecified)	73*	.	10	4	-6	i
Cc1c(-c2ccccc2)sc(Br)c1C(=O)N1CCOCC1	-1	1	2	2	-4	.
SMILES	Hck-Nef inh	RanGTP-Impb inh	Runt-SMMHC FRET	Runt-CBFb FRET	CaV13 ICDI inh	Hck-Nef confirm
O=C1NN(c2ccc(Cl)cc2)C(=O)/C1=C\c1ccc(-c2cccc(C(=O)O)c2)o1	53*	.	8	18	4	i
O=C(Nc1ccccc1)N1CCc2scc[n+]2-c2ccccc21	5	4	16	35	-5	.
O=[N+]([O-])c1ccc(N/N=C/c2ccc(O)c(O)c2O)c(S(=O)(=O)N2CCOCC2)c1	117*	-4	-11	22	-5	i
Cc1ccc(CSCC(=O)NN=C2CCN(C)CC2)cc1	-1	0	2	-2	-5	.
Cc1cc(=O)oc2c(CN3CCCCC3)c(O)ccc12	.	.	.	.	-5	.
Cc1ccc(C)c(NC(=O)c2cnn3ccccc23)c1	67*	0	0	2	-5	+
CCOc1ccc(NC(=O)Cn2nc(C(N)=O)c3ccccc3c2=O)cc1S(=O)(=O)N1CCCC1	.	.	.	.	-5	.
C=CC(=O)N=c1sc2ccccc2n1-c1ccccc1	26	-1	3	2	-6	.
COC(=O)CCC(=O)OC1(C)C(=O)C2=COC(c3ccc(OC)cc3)=CC2=C(Br)C1=O (stereo unspecified)	93*	-19	-20	38	.	+
Nc1nc(CSc2nnnn2-c2ccc(F)c(Cl)c2)nc(N2CCOCC2)n1	5	4	.	.	.	.

Bioassay records: PubChem BioAssay, several laboratories
